Results published in ChEMBL document CHEMBL1149444, “Discovery of imidazo[1,2-b][1,2,4]triazines as GABA(A) alpha2/3 subtype selective agonists for the treatment of anxiety” (J Med Chem, 2006).
Calls of active or inactive are those of the source. No cut-off for these calls is given here.

How the values were obtained:
[1] = molecular target: GABA-A receptor; alpha-1/beta-3/gamma-2 (Homo sapiens) (UniProt P14867+P18507+P28472); test: Efficacy against recombinant human GABAA alpha1 receptor plus beta3gamma2 expressed in L(tk-) cells by whole cell patch clamp method relative to chlordiazepoxide; assay type: functional, cell-based
Summary of the method: (§1)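 Whole-cell patch clamp on L(tk-) cells stably expressing the receptor (alpha plus beta3gamma2). GABA applied at an EC20-equivalent concentration. Modulation of the current measured with increasing test concentrations. Efficacy expressed relative to the maximal chlordiazepoxide response (set at 1.00) or as a percentage.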

[2] = Half life in rhesus at 1 mg/kg, iv or 1 mg/kg, po; assay type: ADME, organism-based, Macaca mulatta; details: rhesus monkey, in vivo
Summary of the method: (§2)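 Pharmacokinetics in rat, dog or rhesus after 1 mg/kg iv and 1 mg/kg po dosing. Plasma clearance (mL/min/kg), half-life (h), volume of distribution (L/kg) and oral bioavailability (%) were derived.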

[3] = tested on: Mus musculus; test: Impairment in mouse rotarod assay upto 10 mg/kg, po; assay type: functional, organism-based; design: dose 10 mg/kg
Summary of the method: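 Mouse rotarod test for sedation or myorelaxation after oral dosing up to 10 mg/kg. n = 8 per group. Significance versus vehicle at p < 0.05.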

[4] = molecular target: GABA-A receptor; alpha-3/beta-3/gamma-2 (Homo sapiens) (UniProt P18507+P28472+P34903); test: Efficacy against recombinant human GABAA alpha3 receptor plus beta-3-gamma-2 expressed in L(tk-) cells by whole cell patch clamp method relative to chlordiazepoxide; assay type: functional, cell-based; summary of the method: as §1
[5] = Oral bioavailability in dog at 1 mg/kg, iv or 1 mg/kg, po; assay type: ADME, organism-based, Canis lupus familiaris; details: in vivo; summary of the method: as §2

Which Efficacy [1] does the source give for `CC(C)(O)c1cnn2c(-c3ccc(F)c(-c4c(F)cccc4C#N)c3)cnc2n1` here?
Its Efficacy is 3%.

What about the half-life [2] of the same compound?
The half-life was 4.9 h.

What about the Activity [3] of the same compound?
The Activity was “inactive”.

And the Efficacy [4]?
The Efficacy was 50%.

And the bioavailability [5]?
The bioavailability was 22%.
